Results reported in ChEMBL document CHEMBL1144069, “Cytotoxic activities of hypocretenolides from Leontodon hispidus” (J Nat Prod, 1999).
Active and inactive are the calls of the source. The calls are words filed in the database; no cut-off is given here.

Tests used:
Type in all cases: functional, cell-based
[1] = Cytotoxicity against human GTB cells after 5 hrs by MTT assay
Summary of the method: (§1)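 Leukemic cells at 0.5 × 10^6 cells/mL in RPMI were exposed to 0.01–2.00 µM compound (0.1% final DMSO) at 37 °C and 5% CO2. Viability was measured as MTT formazan, dissolved in DMSO and read at 550 and 630 nm. Three wells per point, on three separate days (n = 9). IC50 was taken graphically from per-experiment dose curves.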

HL-60 [2] = test: Cytotoxicity against human HL-60 cells after 5 hrs by MTT assay; details: HL-60, 5 h; summary of the method: as §1
A-431 [3] = test: Cytotoxicity against human A431 cells after 24 hrs by [3H]thymidine incorporation assay
Summary of the method: (§2)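 Adherent tumor cells (100 µL at 1 × 10^6 cells/mL) were overlaid with 100 µL of medium containing compound in the 0.25–4.00 µM range (0.1% final DMSO). The medium control had no compound. Cells were incubated for 24, 48 or 72 h at 37 °C and 5% CO2, then pulsed 24 h with 3H-thymidine. They were harvested onto glass filters and counted by liquid scintillation. Three wells per point, on three separate days (n = 9). IC50 was taken graphically.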

A-431 [4] = test: Cytotoxicity against human A431 cells after 48 hrs by [3H]thymidine incorporation assay; summary of the method: as §2
A-431 [5] = test: Cytotoxicity against human A431 cells after 72 hrs by [3H]thymidine incorporation assay; summary of the method: as §2
HEp-2 [6] = test: Cytotoxicity against human HEP2 cells after 24 hrs by [3H]thymidine incorporation assay; summary of the method: as §2
HEp-2 [7] = test: Cytotoxicity against human HEP2 cells after 48 hrs by [3H]thymidine incorporation assay; summary of the method: as §2
HEp-2 [8] = test: Cytotoxicity against human HEP2 cells after 72 hrs by [3H]thymidine incorporation assay; summary of the method: as §2
MCF7 [9] = test: Cytotoxicity against human MCF7 cells after 24 hrs by [3H]thymidine incorporation assay; summary of the method: as §2
MCF7 [10] = test: Cytotoxicity against human MCF7 cells after 48 hrs by [3H]thymidine incorporation assay; summary of the method: as §2
MCF7 [11] = test: Cytotoxicity against human MCF7 cells after 72 hrs by [3H]thymidine incorporation assay; summary of the method: as §2
OVCAR-3 [12] = test: Cytotoxicity against human OVCAR-3 cells after 24 hrs by [3H]thymidine incorporation assay; summary of the method: as §2
OVCAR-3 [13] = test: Cytotoxicity against human OVCAR-3 cells after 48 hrs by [3H]thymidine incorporation assay; summary of the method: as §2
OVCAR-3 [14] = test: Cytotoxicity against human OVCAR-3 cells after 72 hrs by [3H]thymidine incorporation assay; summary of the method: as §2
[15] = Cytotoxicity against human SK MEL28 cells after 24 hrs by [3H]thymidine incorporation assay; details: SK-MEL-28; summary of the method: as §2
[16] = Cytotoxicity against human SK MEL28 cells after 48 hrs by [3H]thymidine incorporation assay; details: SK-MEL-28; summary of the method: as §2
[17] = Cytotoxicity against human SK MEL28 cells after 72 hrs by [3H]thymidine incorporation assay; details: SK-MEL-28; summary of the method: as §2
[18] = Cytotoxicity against human SK37 cells after 24 hrs by [3H]thymidine incorporation assay; summary of the method: as §2
[19] = Cytotoxicity against human SK37 cells after 48 hrs by [3H]thymidine incorporation assay; summary of the method: as §2
[20] = Cytotoxicity against human SK37 cells after 72 hrs by [3H]thymidine incorporation assay; summary of the method: as §2
SW872 [21] = test: Cytotoxicity against human SW872 cells after 24 hrs by [3H]thymidine incorporation assay; summary of the method: as §2
SW872 [22] = test: Cytotoxicity against human SW872 cells after 48 hrs by [3H]thymidine incorporation assay; summary of the method: as §2
SW872 [23] = test: Cytotoxicity against human SW872 cells after 72 hrs by [3H]thymidine incorporation assay
Summary of the method: (§3)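 Adherent tumour cells at 1 × 10^6 cells/mL (100 µL per well) overlaid with an equal volume of medium carrying test substance across 0.25–4.00 µM. Medium-only controls. Incubated 24, 48 or 72 h at 37 °C, 5% CO2, then pulsed 24 h with 3H-thymidine and harvested onto glass filters for scintillation counting. Final DMSO 0.1%. Triplicate wells, three days (n = 9). IC50 read graphically from each experiment's dose curve.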

ZR-75-1 [24] = test: Cytotoxicity against human ZR-75-1 cells after 24 hrs by [3H]thymidine incorporation assay; summary of the method: as §3
ZR-75-1 [25] = test: Cytotoxicity against human ZR-75-1 cells after 48 hrs by [3H]thymidine incorporation assay; summary of the method: as §3
ZR-75-1 [26] = test: Cytotoxicity against human ZR-75-1 cells after 72 hrs by [3H]thymidine incorporation assay; summary of the method: as §3
GTB = test: Cytotoxicity against human GTB cells at 0.01 to 2.0 uM after 5 hrs by MTT assay; summary of the method: as §1
HL-60 [27] = test: Cytotoxicity against human HL-60 cells at 0.01 to 2.0 uM after 5 hrs by MTT assay; summary of the method: as §1
A-431 [28] = test: Cytotoxicity against human A431 cells at 0.25 to 2.0 uM after 24 hrs by [3H]thymidine incorporation assay; summary of the method: as §2
A-431 [29] = test: Cytotoxicity against human A431 cells at 0.25 to 2.0 uM after 48 hrs by [3H]thymidine incorporation assay; summary of the method: as §2
A-431 [30] = test: Cytotoxicity against human A431 cells at 0.25 to 2.0 uM after 72 hrs by [3H]thymidine incorporation assay; summary of the method: as §2
HEp-2 [31] = test: Cytotoxicity against human HEP2 cells at 0.25 to 2.0 uM after 24 hrs by [3H]thymidine incorporation assay; summary of the method: as §2
HEp-2 [32] = test: Cytotoxicity against human HEP2 cells at 0.25 to 2.0 uM after 48 hrs by [3H]thymidine incorporation assay; summary of the method: as §2
HEp-2 [33] = test: Cytotoxicity against human HEP2 cells at 0.25 to 2.0 uM after 72 hrs by [3H]thymidine incorporation assay; summary of the method: as §2
MCF7 [34] = test: Cytotoxicity against human MCF7 cells at 0.25 to 2.0 uM after 24 hrs by [3H]thymidine incorporation assay; summary of the method: as §2
MCF7 [35] = test: Cytotoxicity against human MCF7 cells at 0.25 to 2.0 uM after 48 hrs by [3H]thymidine incorporation assay; summary of the method: as §2
MCF7 [36] = test: Cytotoxicity against human MCF7 cells at 0.25 to 2.0 uM after 72 hrs by [3H]thymidine incorporation assay; summary of the method: as §2
OVCAR-3 [37] = test: Cytotoxicity against human OVCAR-3 cells at 0.25 to 2.0 uM after 24 hrs by [3H]thymidine incorporation assay; summary of the method: as §2
OVCAR-3 [38] = test: Cytotoxicity against human OVCAR-3 cells at 0.25 to 2.0 uM after 48 hrs by [3H]thymidine incorporation assay; summary of the method: as §2
OVCAR-3 [39] = test: Cytotoxicity against human OVCAR-3 cells at 0.25 to 2.0 uM after 72 hrs by [3H]thymidine incorporation assay; summary of the method: as §2
SK-MEL-28 [40] = test: Cytotoxicity against human SK MEL28 cells at 0.25 to 2.0 uM after 24 hrs by [3H]thymidine incorporation assay; summary of the method: as §2
SK-MEL-28 [41] = test: Cytotoxicity against human SK MEL28 cells at 0.25 to 2.0 uM after 48 hrs by [3H]thymidine incorporation assay; summary of the method: as §2
SK-MEL-28 [42] = test: Cytotoxicity against human SK MEL28 cells at 0.25 to 2.0 uM after 72 hrs by [3H]thymidine incorporation assay; summary of the method: as §2
SK37 [43] = test: Cytotoxicity against human SK37 cells at 0.25 to 2.0 uM after 24 hrs by [3H]thymidine incorporation assay; summary of the method: as §2
SK37 [44] = test: Cytotoxicity against human SK37 cells at 0.25 to 2.0 uM after 48 hrs by [3H]thymidine incorporation assay; summary of the method: as §2
SK37 [45] = test: Cytotoxicity against human SK37 cells at 0.25 to 2.0 uM after 72 hrs by [3H]thymidine incorporation assay; summary of the method: as §2
SW872 [46] = test: Cytotoxicity against human SW872 cells at 0.25 to 2.0 uM after 24 hrs by [3H]thymidine incorporation assay; summary of the method: as §3
SW872 [47] = test: Cytotoxicity against human SW872 cells at 0.25 to 2.0 uM after 48 hrs by [3H]thymidine incorporation assay; summary of the method: as §3
SW872 [48] = test: Cytotoxicity against human SW872 cells at 0.25 to 2.0 uM after 72 hrs by [3H]thymidine incorporation assay; summary of the method: as §3
ZR-75-1 [49] = test: Cytotoxicity against human ZR-75-1 cells at 0.25 to 2.0 uM after 24 hrs by [3H]thymidine incorporation assay; summary of the method: as §3
ZR-75-1 [50] = test: Cytotoxicity against human ZR-75-1 cells at 0.25 to 2.0 uM after 48 hrs by [3H]thymidine incorporation assay; summary of the method: as §3
ZR-75-1 [51] = test: Cytotoxicity against human ZR-75-1 cells at 0.25 to 2.0 uM after 72 hrs by [3H]thymidine incorporation assay; summary of the method: as §3

With `C=C1C(=O)O[C@]23C[C@H]1CCC(CO)=C2C(=O)C=C3C` the IC50 [1] was 260 nM, the IC50 (HL-60 [2]) was 260 nM and the IC50 (A-431 [3]) was 1500 nM. It also gave an IC50 (A-431 [4]) of 1300 nM, an IC50 (A-431 [5]) of 900 nM and an IC50 (HEp-2 [6]) of 1500 nM. For the same compound, the IC50 (HEp-2 [7]) was 1300 nM, the IC50 (HEp-2 [8]) was 1100 nM and the IC50 (MCF7 [9]) was 800 nM. The IC50 (MCF7 [10]) was 700 nM, the IC50 (MCF7 [11]) was 1000 nM and the IC50 (OVCAR-3 [12]) was 1900 nM. The IC50 (OVCAR-3 [13]) was 2100 nM, the IC50 (OVCAR-3 [14]) was 1800 nM and the IC50 [15] was 2800 nM. For the same compound, the IC50 [16] was 2600 nM, the IC50 [17] was 1200 nM and the IC50 [18] was 3200 nM. It also gave an IC50 [19] of 2400 nM, an IC50 [20] of 1800 nM and an IC50 (SW872 [21]) of 3100 nM. For the same compound, the IC50 (SW872 [22]) was 2200 nM, the IC50 (SW872 [23]) was 2800 nM and the IC50 (ZR-75-1 [24]) was 600 nM. For the same compound, the IC50 (ZR-75-1 [25]) was 900 nM and the IC50 (ZR-75-1 [26]) was 1000 nM.
In the case of `C=C1C(=O)O[C@]23C[C@H]1CCC(CO[C@H]1O[C@@H](CO)[C@H](O)[C@@H](O)[C@@H]1O)=C2C(=O)C=C3C`, the Activity (GTB) is reported as “inactive”, the Activity (HL-60 [27]) is reported as “inactive” and the Activity (A-431 [28]) is reported as “inactive”. For the same compound, the Activity (A-431 [29]) was “inactive”, the Activity (A-431 [30]) was “inactive” and the Activity (HEp-2 [31]) was “inactive”. For the same compound, the Activity (HEp-2 [32]) was “inactive”, the Activity (HEp-2 [33]) was “inactive” and the Activity (MCF7 [34]) was “inactive”. For the same compound, the Activity (MCF7 [35]) was “inactive”, the Activity (MCF7 [36]) was “inactive” and the Activity (OVCAR-3 [37]) was “inactive”. The Activity (OVCAR-3 [38]) was “inactive”, the Activity (OVCAR-3 [39]) was “inactive” and the Activity (SK-MEL-28 [40]) was “inactive”. For the same compound, the Activity (SK-MEL-28 [41]) was “inactive”, the Activity (SK-MEL-28 [42]) was “inactive” and the Activity (SK37 [43]) was “inactive”. The Activity (SK37 [44]) was “inactive”, the Activity (SK37 [45]) was “inactive” and the Activity (SW872 [46]) was “inactive”. For the same compound, the Activity (SW872 [47]) was “inactive”, the Activity (SW872 [48]) was “inactive” and the Activity (ZR-75-1 [49]) was “inactive”. For the same compound, the Activity (ZR-75-1 [50]) was “inactive” and the Activity (ZR-75-1 [51]) was “inactive”.
Work on `C=C1C(=O)O[C@@H]2C[C@@H](C)[C@@H]3C=CC(=O)[C@@]3(C)[C@@H](O)[C@H]12` [HELENALIN] yielded an IC50 [1] of 270 nM, an IC50 (HL-60 [2]) of 320 nM and an IC50 (A-431 [3]) of 900 nM. It also gave an IC50 (A-431 [4]) of 900 nM, an IC50 (A-431 [5]) of 800 nM and an IC50 (HEp-2 [6]) of 900 nM. It also gave an IC50 (HEp-2 [7]) of 900 nM, an IC50 (HEp-2 [8]) of 800 nM and an IC50 (MCF7 [9]) of 800 nM. For the same compound, the IC50 (MCF7 [10]) was 500 nM, the IC50 (MCF7 [11]) was 700 nM and the IC50 (OVCAR-3 [12]) was 1400 nM. It also gave an IC50 (OVCAR-3 [13]) of 1600 nM, an IC50 (OVCAR-3 [14]) of 1700 nM and an IC50 [15] of 1300 nM. The IC50 [16] was 900 nM, the IC50 [17] was 500 nM and the IC50 [18] was 1300 nM. For the same compound, the IC50 [19] was 1200 nM, the IC50 [20] was 700 nM and the IC50 (SW872 [21]) was 1400 nM. For the same compound, the IC50 (SW872 [22]) was 1200 nM, the IC50 (SW872 [23]) was 1200 nM and the IC50 (ZR-75-1 [24]) was 700 nM. For the same compound, the IC50 (ZR-75-1 [25]) was 800 nM and the IC50 (ZR-75-1 [26]) was 1100 nM.
